From ChEMBL document CHEMBL3045454, “Synthesis and fungicidal activity of aryl carbamic acid-5-aryl-2-furanmethyl ester” (2010)

Assays:
Corynespora cassiicola [1] = assay: Fungicidal activity Corynespora cassiicola assessed as inhibition of mycelium growth at 50 mg/L at 24 degC measured after 2 days; type: functional; settings: 48 h
Method in brief: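 Mycelial growth assay on potato dextrose agar. The compound, as a 50 mg L^-1 DMF solution, is mixed into the PDA and a fungus cake is placed on it. DMF serves as blank. Plates are incubated at 24 ± 0.5 °C for 2 days. Mycelial diameters are measured and the inhibitory rate is calculated from them. Three replicates.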

Plutella xylostella [2] = assay: Insecticidal activity against Plutella xylostella (diamondback moth) assessed as mortality at 600 mg/L measured after 72 hr; type: functional
Culex pipiens pallens = assay: Larvicidal activity against fourth-instar Culex pipiens pallens (mosquito) assessed as mortality at 2000 mg/L measured after 8 days; type: functional; settings: 192 h
Method in brief: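 Twenty fourth-instar Culex pipiens pallens larvae are placed in 10 mL of the test solution (acetone/distilled water, final 2000 mg L^-1) and reared for 8 days. Mortality is recorded as percent dead. Acetone serves as blank. Four replicates.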

Botrytis cinerea = assay: Fungicidal activity Botrytis cinerea assessed as inhibition of mycelium growth at 50 mg/L at 24 degC measured after 2 days; settings: 48 h
Fusarium oxysporum = assay: Fungicidal activity Fusarium oxysporum assessed as inhibition of mycelium growth at 50 mg/L at 24 degC measured after 2 days; settings: 48 h
Corynespora cassiicola [3] = assay: Fungicidal activity Corynespora cassiicola assessed as inhibition of mycelium growth at 50 mg/L at 24 degC measured after 2 days; settings: 48 h
Plutella xylostella [4] = assay: Insecticidal activity against Plutella xylostella assessed as mortality at 5 mg/L measured after 72 hr; type: functional

Row | Compound | inhibition at 50 µg/mL (Corynespora cassiicola [1]) [%] | mortality at 600 µg/mL (Plutella xylostella [2]) [%] | mortality at 2000 µg/mL (Culex pipiens pallens) [%] | inhibition at 50 µg/mL (Botrytis cinerea) [%] | inhibition at 50 µg/mL (Fusarium oxysporum) [%] | inhibition at 50 µg/mL (Corynespora cassiicola [3]) [%] | mortality at 5 µg/mL (Plutella xylostella [4]) [%]
1 | O=C(NC(=O)c1ccccc1Cl)OCc1ccc(-c2ccc(F)cc2)o1 | 60.6 | 0 | 10 | 40.6 | 4.46 | 38.6 | –
2 | O=C(NC(=O)c1c(F)cccc1F)OCc1ccc(-c2ccccc2Cl)o1 | 36.6 | 0 | 0 | 66.6 | 41.2 | 43.5 | –
3 | O=C(NC(=O)c1c(F)cccc1F)OCc1ccc(-c2cccc(Cl)c2)o1 | – | 0 | 10 | 63.5 | 45.4 | 50.5 | –
4 | O=C(NC(=O)c1c(F)cccc1F)OCc1ccc(-c2ccc(Cl)cc2)o1 | – | 0 | 10 | 100 | 92.3 | 71.6 | –
5 | O=C(NC(=O)c1c(F)cccc1F)OCc1ccc(-c2ccccc2Br)o1 | – | 10 | 20 | 54.3 | 42.3 | 52.2 | –
6 | O=C(NC(=O)c1c(F)cccc1F)OCc1ccc(-c2ccc(Br)cc2)o1 | 63.3 | 10 | 0 | 62.2 | 7.38 | 57.8 | –
7 | O=C(NC(=O)c1c(Cl)cccc1Cl)OCc1ccc(-c2ccccc2F)o1 | 70.4 | 10 | 0 | 57.3 | 1.5 | 36 | –
8 | O=C(NC(=O)c1c(Cl)cccc1Cl)OCc1ccc(-c2cccc(F)c2)o1 | 62 | 20 | 10 | 32.6 | 8.82 | 12.9 | –
9 | O=C(NC(=O)c1c(Cl)cccc1Cl)OCc1ccc(-c2ccc(F)cc2)o1 | 72.7 | 0 | 0 | 37.1 | 35.3 | 37.3 | –
10 | O=C(NC(=O)c1c(Cl)cccc1Cl)OCc1ccc(-c2ccc(F)cc2F)o1 | 63.3 | 1 | 10 | 27.9 | 15.9 | 16 | –
11 | O=C(NC(=O)c1c(Cl)cccc1Cl)OCc1ccc(-c2ccccc2Cl)o1 | 83.1 | 0 | 0 | 41.4 | 35.3 | 34.7 | –
12 | O=C(NC(=O)c1c(Cl)cccc1Cl)OCc1ccc(-c2cccc(Cl)c2)o1 | 53.3 | 10 | 10 | 13 | 14.5 | 19 | –
13 | O=C(NC(=O)c1c(Cl)cccc1Cl)OCc1ccc(-c2ccc(Cl)cc2)o1 | 67.9 | 10 | 0 | 48.1 | 44.6 | 33.3 | –
14 | O=C(NC(=O)c1c(Cl)cccc1Cl)OCc1ccc(-c2ccccc2Br)o1 | 79.2 | 0 | 0 | 44.8 | 42.3 | 39.9 | –
15 | O=C(NC(=O)c1c(Cl)cccc1Cl)OCc1ccc(-c2ccc(Br)cc2)o1 | 64.7 | 0 | 10 | 52.8 | 32.8 | 54.4 | –
16 | O=C(NC(=O)c1ccccc1Cl)OCc1ccc(-c2ccccc2F)o1 | 65.3 | 0 | 10 | 34.4 | 1.5 | 26.3 | –

Row | Compound | inhibition at 50 µg/mL (Corynespora cassiicola [1]) [%] | mortality at 600 µg/mL (Plutella xylostella [2]) [%] | mortality at 2000 µg/mL (Culex pipiens pallens) [%] | inhibition at 50 µg/mL (Botrytis cinerea) [%] | inhibition at 50 µg/mL (Fusarium oxysporum) [%] | inhibition at 50 µg/mL (Corynespora cassiicola [3]) [%] | mortality at 5 µg/mL (Plutella xylostella [4]) [%]
17 | O=C(NC(=O)c1ccccc1Cl)OCc1ccc(-c2cccc(F)c2)o1 | 53.3 | 0 | 10 | 48.9 | 14.5 | 37.3 | –
18 | O=C(NC(=O)c1ccccc1Cl)OCc1ccc(-c2ccccc2Cl)o1 | 69.8 | 0 | 20 | 25 | 0 | 43.8 | –
19 | O=C(NC(=O)c1ccccc1Cl)OCc1ccc(-c2cccc(Cl)c2)o1 | 38.6 | 0 | 0 | 24.1 | -3.03 | 24.9 | –
20 | O=C(NC(=O)c1ccccc1Cl)OCc1ccc(-c2ccc(Cl)cc2)o1 | 75.5 | 0 | 10 | 55.1 | 14.5 | 66 | –
21 | O=C(NC(=O)c1ccccc1Cl)OCc1ccc(-c2ccccc2Br)o1 | 67.3 | 0 | 0 | 54.3 | 25.2 | 42.5 | –
22 | O=C(NC(=O)c1ccccc1Cl)OCc1ccc(-c2ccc(Br)cc2)o1 | 50.2 | 0 | 10 | 34.4 | 10.2 | 59.9 | –
23 | O=C(NC(=O)c1c(F)cccc1F)OCc1ccc(-c2ccccc2F)o1 | – | 0 | 0 | 70.4 | 44.6 | 44.5 | –
24 | O=C(NC(=O)c1c(F)cccc1F)OCc1ccc(-c2cccc(F)c2)o1 | 38.4 | 0 | 10 | 60.4 | 7.63 | 31.5 | –
25 | O=C(NC(=O)c1c(F)cccc1F)OCc1ccc(-c2ccc(F)cc2)o1 | 56 | 10 | 0 | 58.5 | 49.4 | 22.1 | –
26 | O=C(NC(=O)c1c(F)cccc1F)OCc1ccc(-c2ccc(F)cc2F)o1 | – | 0 | 10 | 64 | 44.6 | 42.5 | –
27 | N#Cc1c(Cl)c(Cl)c(Cl)c(C#N)c1Cl [CHLOROTHALONIL] | – | – | – | – | – | 23.3 | –
28 | N#Cc1nn(-c2c(Cl)cc(C(F)(F)F)cc2Cl)c(N)c1[S+]([O-])C(F)(F)F (stereo unspecified) [FIPRONIL] | – | – | – | – | – | – | 100
29 | Cc1cc(C)nc(Nc2ccccc2)n1 [PYRIMETHANIL] | – | – | – | 48.9 | – | – | –
30 | CC(C)(C)N(NC(=O)c1ccccc1)C(=O)c1ccccc1 [RH-5849] | – | – | 0 | – | – | – | –
31 | COC(=O)NC(=S)Nc1ccccc1NC(=S)NC(=O)OC [THIOPHANATE METHYL] | – | – | – | – | 34.2 | – | –
